Rows were chosen to be rich in hits. Some 3.7% of all compounds tested hit in one or more screens of this group.
TAAR1 agonist: human TAAR1 agonism | CHO RD-HGA16 TAAR1, Fluo-8 calcium fluorescence; vehicle wells 0%, saturating PEA agonist 100% | actives 0.99% (n = 360,000) | activation, % at 3 µM;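 active means activation above the mean activation of all test compounds in the run plus 3 SD, cut at about 38% in these data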
Target sequence (Q96RJ0 whole entry, looked up): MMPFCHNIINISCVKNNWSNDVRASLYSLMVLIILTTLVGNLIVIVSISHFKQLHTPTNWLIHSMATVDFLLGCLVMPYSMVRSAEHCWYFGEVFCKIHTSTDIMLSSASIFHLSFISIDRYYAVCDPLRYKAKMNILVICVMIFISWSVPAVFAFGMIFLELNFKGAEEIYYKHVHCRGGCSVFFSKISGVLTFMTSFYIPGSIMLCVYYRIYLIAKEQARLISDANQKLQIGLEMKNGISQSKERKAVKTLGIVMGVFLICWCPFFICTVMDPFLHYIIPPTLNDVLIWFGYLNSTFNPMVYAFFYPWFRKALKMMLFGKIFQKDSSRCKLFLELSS
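Assay system: CHO-derived RD-HGA16 cells with stable Gα16 and human TAAR1; timing: 17-24 h seeding, 75 min 37 °C dye, 30 min RT; read-out: % activation from peak over basal fluorescence ratio, DMSO-to-PEA scaled; measured by: kinetic Fluo-8 calcium fluorescence; benchmarks: low control DMSO, high control PEA (EC100); doses: 3 µM single concentration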
rCAG binder: binds r(CAG) RNA repeats | r(CAG) RNA repeat, TO-PRO-1 dye displacement fluorescence | inhibition, % at 3 µM | actives 1.3% (n = 370,000);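 active means inhibition above the plate cutoff, the mean of all test compounds on that plate plus 3 SD, cut at about 35% in these data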;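 further: 0% = DMSO alone and 100% = 100 µM mitoxantrone as full dye displacement; higher means more dye released from RNA so lower well fluorescence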
NS3 helicase inh: HCV NS3 helicase inhibition; NS3 helicase DNA unwinding, Cy5 molecular beacon fluorescence; inhibition, % at 10.9 µM; actives 0.56% (n = 290,000); AID 1800;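 active means inhibition above the mean of all tested compounds plus 3 SD, set per campaign, cut at about 35% in these data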;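 further: 0% = DMSO wells and 100% = thioflavine S control wells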
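test system = hepatitis C virus NS3 helicase domain fragment enzyme | reagent = annealed dual-labelled DNA beacon duplex, ATP-started | times = 1 h at 25 °C | detection = Cy5 fluorescence, 0 and 60 min reads | read-out basis = percent inhibition from t60/t0 fluorescence ratio | control set = DMSO and thioflavine S | replication = one well per compound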
core dimer inh: HCV core protein dimerization inhibition; TR-FRET GST/Flag-core106 dimerization, 1536-well; inhibition, % at 5 µM; actives 0.33% (n = 300,000); AID 1899;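 active means inhibition above the mean of all tested compounds plus 3 SD, set per screening campaign, cut at about 45% in these data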
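Assay system: GST-tagged and Flag-tagged HCV core protein residues 1-106 / Times: compound-protein-antibody incubation 4 h at 22.5 °C / Signal: time-resolved FRET, ex 340 nm, em 617 and 671 nm / Evaluation: % inhibition based on acceptor/donor emission ratio / Benchmarks: wells lacking GST-core106 and wells with excess unlabelled core106 / Repeats: singlicate, one well per compound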
TAAR1 antag: antagonists of human TAAR1; CHO RD-HGA16 TAAR1, Fluo-8 calcium fluorescence, antagonist; inhibition, % at 3 µM; actives 1.5% (n = 360,000);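 active means inhibition above a per-plate cutoff, the mean inhibition of test compounds on that plate plus 3 SD, cut at about 49% in these data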;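 further: 0% = DMSO plus EC80 beta-PEA response and 100% = DMSO alone without agonist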
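Assay system: RD-HGA16 CHO cells with stable hTAAR1 and Gα16 / Reagent: EC80 β-phenethylamine stimulus / Doses: 3 µM, single point / Timing: dye loading 75 min at 37 °C, then 30 min room temperature / Measured by: Fluo-8 intracellular calcium dye fluorescence, real-time kinetic reads / Controls: vehicle wells and EC80 agonist wells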
TAAR1 ag conf: human TAAR1 agonism, confirmed. shares compounds with TAAR1 agonist. CHO RD-HGA16 TAAR1, Fluo-8 calcium fluorescence; scaled: DMSO 0%, maximal phenethylamine 100%. activation, % at 3 µM. actives 82% (n = 2,400);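 active means activation above a cutoff set at the run's mean compound activation plus 3 SD, cut at about 39% in these data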
Ga16 ag counter: nonselective agonism, TAAR1 counter-screen | shares compounds with TAAR1 agonist | CHO-Ga16 parental, Fluo-8 calcium fluorescence; normalized to maximal ATP response, DMSO zero | activation, % at 3 µM | actives 50% (n = 2,400);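 active means activation above the run cutoff, the mean activation over all tested wells plus 3 SD, cut at about 12% in these data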;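 further: 0% = DMSO wells and 100% = maximal ATP response on the peak over basal ratio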
TAAR1 desens: TAAR1 response desensitization, agonist counter-screen; shares compounds with TAAR1 agonist; CHO RD-HGA16 hTAAR1, Fluo-8 calcium, beta-PEA response inhibition; inhibition, % at 3 µM; actives 46% (n = 2,400); AID 651951;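 active means inhibition above the run cutoff, the mean inhibition of all test compounds plus 3 SD, cut at about 49% in these data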;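 further: beta-PEA stimulus applied at its EC80; loss of beta-PEA calcium signal after compound pretreatment read as receptor desensitization; 0% = DMSO with beta-PEA at EC80 and 100% = DMSO alone without agonist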
Ga16 antag count: nonselective Ga16 antagonist in TAAR1 agonist counter-screen. shares compounds with TAAR1 agonist. CHO-Ga16 ATP-induced calcium, Fluo-8 fluorescence. inhibition, % at 3 µM. actives 39% (n = 2,400). AID 651952;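 active means inhibition above the plate's mean compound inhibition plus 3 SD, computed per plate, cut at about 22% in these data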;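 further: 0% = EC80 ATP with DMSO and 100% = DMSO wells without ATP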
Numbers without * were called inactive; nt = no result shown; ! = not active in a repeat.

SMILES	TAAR1 agonist	rCAG binder	NS3 helicase inh	core dimer inh	TAAR1 antag	TAAR1 ag conf	Ga16 ag counter	TAAR1 desens	Ga16 antag count
O=C(COc1ccc(Br)cc1)N1CCc2ccccc2C1	6	-5	-3	4	-11	nt	nt	nt	nt
COc1cccc(OCCCN2CCC(C(O)(c3ccccc3)c3ccccc3)CC2)c1	42*	1	nt	nt	37	23	13*	13	26*
CC1CCc2c(sc(NS(=O)(=O)c3ccccc3)c2C(=O)OC(C)C)C1 (configuration not stated)	43*	32	25	17	17	24	19*	26	26*
COc1cccc(C(=O)N[C@H](C(=O)N2CCC[C@H]2C(=O)NCCc2ccccc2Cl)C(C)C)c1	71*	-2	nt	nt	78*	85*	4	95*	8
O=C(CN1CCN(Cc2ccccc2)CC1)N/N=C\c1c2ccccc2cc2ccccc12	nt	3	nt	nt	nt	nt	nt	nt	nt
COc1ccc2cc(C(=O)c3ccccc3)c(=O)oc2c1	7	0	3	0	0	nt	nt	nt	nt
C[C@H](O)[C@@H]1C(=O)N2CCc3c([nH]c4c(-c5ccc6c(c5)OCO6)cccc34)[C@@H]2C[C@@H]1N(C)C(=O)Nc1ccccc1	4	4	nt	nt	24	nt	nt	nt	nt
Cc1ccccc1C(=O)N[C@H](C(=O)N1CCC[C@H]1C(=O)NCCc1ccccc1Cl)C1CCCCC1	16	0	nt	nt	24	nt	nt	nt	nt
O=C(CSc1ncnc2scc(-c3ccc(Cl)cc3)c12)Nc1ccccc1-c1ccccc1	nt	9	nt	nt	nt	nt	nt	nt	nt
Cc1cc(NS(=O)(=O)c2ccc(NC(=S)NC(=O)c3ccc(C(C)(C)C)cc3)cc2)no1	45*	7	23	23	-5	18	11	39	20
COc1cc2cnncc2cc1OC	6	-1	19	5	-4	nt	nt	nt	nt
COc1ccc(NC(=O)/C(C#N)=C\c2ccc(N3CCOCC3)o2)cc1	135*	-101	2	-33	76*	49*	60*	65*	62*
COc1cc(C(=O)NNC(=S)NC(=O)c2ccc(Cl)cc2)cc(OC)c1OC	141*	16	9	5	86*	93*	84*	67*	43*
CCOC(=O)[C@]12CCCC=C1N(Cc1ccc(OC)cc1)C(=O)[C@@H]2CC(=O)NCc1ccccc1	nt	3	nt	nt	nt	nt	nt	nt	nt
CN(CCNC(=O)c1ccc(N2CCCC2=O)cc1)CCc1ccccc1	53*	-1	2	-5	27	62*	0	28	3
COc1cc2c(-c3ccc(O)cc3)nc3c(c(C)nn3-c3ccccc3)c2cc1OC	40*	11	8	17	50*	22	14*	49*	38*
COc1ccccc1C(=O)CSc1nnc(-c2ccncc2)n1-c1ccc(Cl)cc1	nt	4	nt	nt	nt	nt	nt	nt	nt
CCCCNC(=O)C[C@H]1C(=O)N(Cc2ccc(OC)cc2)C2=CCCCC[C@@]21C(=O)OC	nt	10	nt	nt	nt	nt	nt	nt	nt
CCCN1CN(CCc2ccccc2)CNC1=S	nt	-6	22	-4	nt	nt	1	nt	0
C[C@@H]1CCN(C2CC2)S(=O)(=O)c2ccc(N3CC[C@H](N(C)C)C3)cc2O1	nt	3	nt	nt	nt	nt	nt	nt	nt
Cc1ccc(C(=O)NC(=S)NNC(=O)c2cccc([N+](=O)[O-])c2)cc1	83*	1	8	nt	17	101*	75*	62*	35*

Bioassay records as filed in PubChem.
